Screening results as filed in PubChem BioAssay.
The list is not random: actives were taken first. Their share in the collection is about 2.9%.
H9c2 TAG inh = inhibitors of triacylglycerol accumulation. H9c2 cells, Nile Red lipid (TAG) fluorescence; cells loaded with 200 µM oleic acid. inhibition, % at 12.5 µM. actives 0.66% (n = 230,000). AID 651582;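 active means pattern-corrected inhibition of lipid staining of at least 50% with the nuclear-stain viability signal not falling by more than 50%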
MC4R barr agon = human MC4R agonism via beta-arrestin; actives 0.98% (n = 360,000); P32245; activation, % at 8.9 µM; U2OS MC4R beta-arrestin complementation, luminescence; percent of melanotan II response, DMSO zero;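 active means activation above a per-plate cutoff, the mean activation of sample wells on that plate plus 3 SD, cut at about 8% in these data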
GalR3 antagonist = antagonists of human GalR3; inhibition, % at 3 µM; HEK293 GalR3-CNG cAMP membrane potential fluorescence; galR3 body fused to GalR1 C-terminus; actives 0.44% (n = 360,000);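 active means inhibition above the screen-wide average plus 3 SD, cut at about 13% in these data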;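 further: forskolin and galanin both at EC90 stimulate the cells; cAMP rise reported by CNG channel membrane potential dye signal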
Calb FLC = affects C. albicans growth with fluconazole | growth inhibition, % (test concentration not listed) | actives 0.57% (n = 300,000) | C. albicans CaCi-2 + fluconazole, Alamar Blue growth, 48 h;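 active means growth inhibition above about 58% in most replicates, limit read from the data, passing the limit was not always enough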;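 further: all wells also contain fluconazole at 8 µg/ml as a sub-toxic cotreatment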
Efflux pump mplx = blocks antifungal efflux pumps in multiplex yeast assay. S. cerevisiae Candida pump triplex, Nile Red efflux. inhibition, % at 10 µM. actives 0.44% (n = 330,000);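 active means plate passing quality check with inhibition over a set limit, or well fluorescence over plate mean plus 4 SD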;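 further: Nile Red retained in pooled yeast measured as flow cytometry median fluorescence; higher means more Nile Red kept so more efflux inhibition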
MC4R antag cAMP = antagonists of human melanocortin 4 receptor (MC4R) | inhibition, % at 6.5 µM | MC4R-expressing cells, MTII-stimulated cAMP, LANCE TR-FRET | actives 0.48% (n = 360,000);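 active means inhibition above its plate's cutoff, the mean of tested wells on that plate plus 3 SD, cut at about 29% in these data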
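Assay system: human MC4R-expressing U2OS cells; reagent: Melanotan II stimulation of cells; dosing: 6.5 µM single dose; timing: compound 30 min, challenge 1 h, detection 1 h; signal: TR-FRET cAMP assay; replicates: one well per compound, no replicates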
MC4R barr conf = human MC4R beta-arrestin agonism confirmation. shares compounds with MC4R barr agon. U2OS MC4R beta-arrestin recruitment, luminescence; scaled DMSO 0%, Melanotan II 100%. activation, % at 8.9 µM. actives 31% (n = 2,400);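 active means mean activation across replicates above the hit cutoff set in the earlier primary screen, cut at about 8% in these data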
MOR DOR agonist = activates mu-delta opioid heterodimer, MC4R agonist counter-screen | AID 602194 | shares compounds with MC4R barr agon | activation, % at 9.2 µM | actives 5.8% (n = 2,400) | U2OS PathHunter beta-arrestin, beta-gal luminescence; percent of deltorphin B response, DMSO zero;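 active means mean activation across replicates exceeds the hit threshold derived in the earlier primary screen, cut at about 18% in these data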
Target sequence (P35372 whole entry, looked up): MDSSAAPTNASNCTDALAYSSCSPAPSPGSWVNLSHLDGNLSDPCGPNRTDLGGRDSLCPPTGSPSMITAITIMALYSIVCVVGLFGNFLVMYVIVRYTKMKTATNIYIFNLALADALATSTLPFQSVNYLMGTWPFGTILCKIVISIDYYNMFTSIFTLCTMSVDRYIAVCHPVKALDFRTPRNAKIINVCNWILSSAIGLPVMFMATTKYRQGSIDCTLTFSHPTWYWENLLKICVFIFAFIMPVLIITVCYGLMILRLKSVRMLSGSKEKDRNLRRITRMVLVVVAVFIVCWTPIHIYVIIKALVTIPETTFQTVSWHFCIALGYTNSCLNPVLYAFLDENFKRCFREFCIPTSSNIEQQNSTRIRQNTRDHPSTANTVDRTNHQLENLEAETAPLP
Target sequence (P41143 whole entry, looked up): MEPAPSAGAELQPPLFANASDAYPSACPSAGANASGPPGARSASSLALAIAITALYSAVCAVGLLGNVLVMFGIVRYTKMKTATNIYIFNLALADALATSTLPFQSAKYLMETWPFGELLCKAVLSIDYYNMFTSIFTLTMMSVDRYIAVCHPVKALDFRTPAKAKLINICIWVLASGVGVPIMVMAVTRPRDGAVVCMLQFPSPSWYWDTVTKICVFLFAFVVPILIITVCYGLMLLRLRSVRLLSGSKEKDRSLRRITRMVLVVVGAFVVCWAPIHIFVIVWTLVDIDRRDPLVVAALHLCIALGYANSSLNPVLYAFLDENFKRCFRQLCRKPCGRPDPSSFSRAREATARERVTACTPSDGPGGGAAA
Hits are given with their value; . = inactive; / = no result given; ! = not confirmed by another sample.

SMILES	H9c2 TAG inh	MC4R barr agon	GalR3 antagonist	Calb FLC	Efflux pump mplx	MC4R antag cAMP	MC4R barr conf	MOR DOR agonist
CC(C)(C)C(C(=O)NC1CCCC1)N1CCN(c2ncccc2C#N)CC1 (stereo not given)	/	/	.	/	/	/	/	/
Cc1sc2ncnc(N3CCC(C(=O)Nc4ccc(C#N)cc4)CC3)c2c1C	.	11	.	.	.	.	.	.
O=C(NCc1cccs1)C1Cc2c(-c3ccc(Cl)cc3)ccnc2O1 (stereo not given)	.	.	.	/	/	.	/	/
CCOC(=O)c1[nH]c(C)c(C(=O)OCc2ccccc2F)c1C	/	26	.	.	.	.	.	.
COc1c(C(=O)Nc2ccc(Br)cn2)ccc2ccccc12	/	12	.	.	.	.	.	.
CCOc1cc(/C=C2\CCn3c2nc2cc(Cl)ccc2c3=O)ccc1O	/	12	.	.	.	.	9.2	.
CC(C)CC(=O)Nc1nnc(CCc2ccccc2)s1	.	.	.	.	.	.	/	/
O=C(COC(=O)/C=C/c1ccc([N+](=O)[O-])cc1)NC(c1ccccc1)c1ccccc1	/	12	.	.	.	.	.	.
CN1CCN(c2cc(N3CCc4ccccc4C3)c(F)cc2[N+](=O)[O-])CC1	/	14.5	.	.	.	.	10.8	.
C[C@H](CO)N1C[C@H](C)[C@@H](CN(C)S(C)(=O)=O)OCc2cn(nn2)CCCC1=O	/	/	.	/	/	/	/	/
COc1ccc2c(CN3CCCCCCC3)cc(=O)oc2c1	/	/	.	/	/	/	/	/
CSc1ccc2c(c1)C(N1CCN(C)CC1)Cc1ccccc1S2 (stereo not given)	.	11!	.	.	.	.	.	.
N/C(Cc1cccc2ccccc12)=N\OC(=O)c1ccc(Br)o1	/	/	.	/	/	/	/	/
CCN(CCNCC(O)COc1ccccc1C(C)C)c1cccc(C)c1 (stereo not given)	/	16	.	.	.	.	12	.
Cc1cc(O)c(-c2cc(C(=O)NCc3ccc4c(c3)OCO4)[nH]n2)cc1C	/	.	.	.	.	.	/	/
CC(C)(C)S(=O)(=O)N1C[C@H]2CC/C=C\C/C(c3ccccc3)=C\2[C@@H]1CCO	.	.	.	/	/	.	/	/
C[C@@H]1NS(=O)(=O)c2cccc(Cl)c2O[C@@H]1c1ccccc1	/	/	.	/	/	/	/	/
CCCCCCCCN1C(=O)[C@@H](CC(=O)N2CCCCC2)C[C@@]2(C(=O)OC)C1=C[C@H](C(C)(C)C)O[C@@H]2C	/	/	.	/	/	/	/	/
C=CCOc1ccc(/C=C/C(=O)OCC(=O)NCC2CCCCC2)cc1	.	12	.	.	.	.	.	.
CC(C)COc1ccc(C(=O)Nc2ccc(NC(=O)c3ccco3)c(Cl)c2)cc1	/	40	.	.	.	.	24	28
CC1CCCCC1NC(=O)CSc1nnc(-c2ccco2)n1N (stereo not given)	.	.	.	/	/	.	/	/
Cc1cc(C)c2cc(CN(CC3CCCO3)C(=S)NCc3ccco3)c(=O)[nH]c2c1 (stereo not given)	/	.	.	.	.	.	/	/
COCCNC(=O)C1(C)CCCN(Cc2ccc(Cl)c(Cl)c2)C1 (stereo not given)	.	.	/	/	/	.	/	/
CCc1c(C)[nH]c(C(=O)OCc2ccccc2)c1C	.	10	.	.	/	.	.	.
Cc1cccc(C)c1NC(=O)c1cn(-c2ccccc2)nc1-c1ccccc1	/	9.9	.	.	.	.	.	.
SMILES	H9c2 TAG inh	MC4R barr agon	GalR3 antagonist	Calb FLC	Efflux pump mplx	MC4R antag cAMP	MC4R barr conf	MOR DOR agonist
CCC1(CC)SC(N)=NC1=O	.	.	.	/	/	.	/	/
COc1ccc(NC(=O)c2cc(-c3ccco3)on2)c(OC)c1	/	10	.	.	.	.	.	.
CCCc1ccc(OCc2nc(-c3ccc(NC(=O)c4ccco4)cc3)no2)cc1	.	.	.	.	.	.	/	/
c1ccc2c(C(c3nnnn3-c3ccc4c(c3)OCCO4)N3CCCCC3)ccnc2c1 (stereo not given)	/	/	.	/	/	/	/	/
CCCOc1ccc(C(=O)NC2CCSc3ccccc32)cc1 (stereo not given)	/	17	.	.	.	.	.	.
O=C(Nc1nnc(C2CC2)s1)c1ccc(Cl)c(S(=O)(=O)N2CCc3ccccc3C2)c1	/	11	.	.	.	.	.	.
Cc1ccc(C(=O)NCc2nnc(SCC(=O)Nc3sc4c(c3C#N)CCCC4)n2C)cc1	/	.	.	.	.	.	/	/
COC(=O)C1CCN(S(=O)(=O)c2cc3c4c(c2)CCN4C(=O)CC3)CC1	.	.	.	.	/	.	/	/
Cc1cc(-n2c(C)cc(C(=O)CSc3nnnn3-c3ccc(Cl)cc3)c2C)no1	/	19.9	.	.	.	.	.	.
COc1ccc(/C=N/OCC(=O)Nc2cc(C)on2)cc1OC	/	.	.	.	.	.	/	/
O=C1/C(=C\c2c(NCCOCCO)nc3ccccn3c2=O)SC(=S)N1Cc1ccco1	/	10	.	.	.	.	.	.
CCCCOCC1CN(CCCC)S(=O)(=O)c2c(Oc3ccc(SC)c(C)c3)cccc2O1 (stereo not given)	/	/	.	/	/	/	/	/
CCC(Oc1cc(Cl)ccc1Cl)C(=O)NN1C(=O)C2C3CCC(C3=C(C)C)C2C1=O (stereo not given)	.	9.9	.	.	.	.	.	.
O=C(Cc1ccc(NC(=O)C2CCN(C(=O)C3CC3)CC2)cc1)Nc1ccc(C(=O)N2CCOCC2)cc1	.	.	.	/	/	.	/	/
NC(=S)N/N=C/c1cc([N+](=O)[O-])ccc1OCCOc1ccccc1	/	16	.	.	.	.	.	.
CN1CCN(C2Cc3ccccc3Sc3ccc(Cl)cc32)CC1 (stereo not given)	.	.	.	/	.	.	/	/
O=C(CSc1ccccc1)Nc1nnc(COc2ccc(Cl)cc2)s1	/	18	.	.	.	.	.	.
NC(CCc1ccccc1)c1csc(Nc2ccc(C(=O)c3ccccc3)cc2)n1 (stereo not given)	.	13	.	/	/	.	20	.
CC(=O)Nc1ccc(NC(=O)c2ccc(-c3c(C)noc3C)c3ccoc23)cc1	.	.	.	/	/	.	/	/
N#Cc1c(NC(=O)CSc2nnc(-c3ccccc3)o2)sc2c1CCCC2	/	23	/	.	.	.	.	.
COC(=O)C1=C(C)NC(C)=C(C(=O)OC)C(N2C(=O)CCC2=O)C1 (stereo not given)	/	/	.	/	/	/	/	/
O=C(CC1c2ccccc2Oc2ccccc21)Nc1ccccc1C(F)(F)F	/	17	.	.	.	.	.	.
CC(=O)c1cc2c(cc1NC(=O)CN1CCN(c3cccc(C(F)(F)F)c3)CC1)OCO2	/	16	.	.	.	.	.	.
CON(C)C(=O)C(C)(C)CC#CCN(CC#Cc1ccccc1)S(=O)(=O)c1ccc(C)cc1	/	/	.	/	/	/	/	/
COc1cccc(N2C(=O)CN(Cc3cc(OC)c(OC)c(OC)c3)C2=S)c1	/	.	.	.	.	.	/	/
